Assay results pooled from the literature.
PDE3A: cGMP-inhibited 3',5'-cyclic phosphodiesterase 3A (PDE3A, Homo sapiens, UniProt Q14432)
PIK3C3: Phosphatidylinositol 3-kinase catalytic subunit type 3 (PIK3C3, Homo sapiens, UniProt Q8NEB9)

Clc1ccc2c(C3CCN(CCc4c[nH]c5ccccc45)CC3)c[nH]c2c1
inhibition (PDE3A; enzyme activity; inhibitor; 10 µM): -1%

C#Cc1n[nH]c2c(-c3cn([C@@H](C)c4ccccc4)c(=O)[nH]c3=O)cc(F)cc12
inhibition (Phosphatidylinositol 4-phosphate 3-kinase C2 domain-containing subunit alpha (PIK3C2A, Homo sapiens, UniProt O00443); enzyme activity; inhibitor; 0.1 µM): 11.7%

CCN(CC)CCCC[C@H](NC(=O)[C@H](CC(C)C)NC(=O)[C@H](C)NC(=O)[C@H](Cc1ccccc1)NC(=O)c1ccc(C(C)(C)C)cc1)C(=O)N[C@@H](CO)C(=O)OC
inhibition (5-hydroxytryptamine receptor 1A (HTR1A, Homo sapiens, UniProt P08908); ligand displacement; radioligand; 10 µM): 19%

CN(C)C(=O)COC(=O)Cc1ccc(OC(=O)c2ccc(NC(=N)N)cc2)cc1
inhibition (Ataxin-3 (ATXN3, Homo sapiens, UniProt P54252); enzyme activity; inhibitor; 10 µM): 3%

Cn1cc(-c2cccc(N3CCc4c(sc5c4CC(C)(C)C5)C3=O)c2CO)cc(Nc2ccncn2)c1=O
inhibition (PIK3C3; enzyme activity; inhibitor; 1 µM): 0%

C[C@@H]1CCCN1CCCCOc1ccc2occc(=O)c2c1
inhibition (Bile salt-activated lipase (Homo sapiens, UniProt P19835); enzyme activity; inhibitor; fluorescence; 10 µM): 6%

Cn1cc(-c2cc(F)cc(N3CCn4c(cc5c4CCCC5)C3=O)c2CO)cc(Nc2ccc(N3CCN(C4COC4)CC3)cn2)c1=O
inhibition (Serine/threonine-protein kinase PAK 3 (PAK3, Homo sapiens, UniProt O75914); enzyme activity; inhibitor; 0.1 µM): 16%

C#Cc1n[nH]c2c(-c3cn([C@@H](C)c4ccccn4)c(=O)[nH]c3=O)cc(F)cc12
inhibition (PIK3C3; enzyme activity; inhibitor; 0.1 µM): 8.6%

O=C(Nc1cccnn1)N1CCN([C@@H]2CCOc3cc(C(F)(F)F)ccc32)CC1
inhibition (PDE3A; cell-free assay; 20 µM): 4%

c1ccc(C(NCCNC(c2ccccc2)c2ccccc2)c2ccccc2)cc1
inhibition (PDE3A; cell-free assay; inhibitor; 10 µM): 0%

CN(CCN1CCC(OC(=O)Nc2ccccc2-c2ccccc2)CC1)C(=O)c1ccc(CN2CCC(C(N)=O)CC2)cc1
inhibition (Nociceptin receptor (OPRL1, Homo sapiens, UniProt P41146); ligand displacement; radioligand; 1 µM): 0%

COc1cc(Nc2ncc(F)c(Nc3ccc4c(n3)NC(=O)C(C)(C)O4)n2)cc(OC)c1OC
inhibition (Serine/threonine-protein kinase RIO2 (RIOK2, Homo sapiens, UniProt Q9BVS4); binding; 10 µM): 83%
